Activity calls are given as the source filed them. No cut-off for these calls is given here.
Tests used:
[1] = biological target: Cholinesterase (Equus caballus) (UniProt P81908); experiment: Inhibition of equine serum BChE at 10 uM using S-butyrylthiocholine chloride as substrate preincubated for 15 mins followed by substrate addition and measured for 45 mins by Ellmans microplate assay
Procedure, shortened: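 BuChE Ellman microplate assay at single 10 µM concentration: 0.1 M sodium phosphate buffer pH 8, sample in DMSO (1% final DMSO), 15 min room-temperature preincubation, then DTNB and S-butyrylthiocholine chloride; absorbance at 412 nm for 45 min, corrected by enzyme-free blanks. Quadruplicate, repeated at least twice; percent inhibition ± SD.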

Brain = experiment: Antioxidant activity in brain homogenate (unknown origin) assessed as decrease in TBARS formation by UV-visible spectrophotometric method; format: functional, tissue-based
Procedure, shortened: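 Brain tissue homogenate mixed with test sample at five concentrations, SDS, 20% acetic acid and […], then heated at 95°C for 60 min. After cooling, the chromogen was extracted into butanol:pyridine (15:1) and centrifuged. Absorbance of the organic layer was read at 532 nm against a blank, in duplicate. % inhibition of TBARS = (Abs control − Abs sample)×100/Abs control.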

Mus musculus [2] = experiment: Reversal of scopolamine-induced memory impairment in Swiss albino mouse assessed as decrease in transfer latency time at 200 mg/kg, po administered for 8 days followed by scopolamine challenge after 60 mins of last dose measured after 45 mins by elevated plus maze test; format: functional, organism-based
Procedure, shortened: (§1)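 Swiss albino mice (20–25 g, both sexes), dosed p.o. once daily for eight days; scopolamine HBr 0.4 mg/kg i.p. given 1 h after the last dose. Transfer latency on elevated plus maze (open to closed arm, all four legs) recorded 45 min after scopolamine, after five 5-min pre-trials. Step-down latency on Cook's pole apparatus measured 24 h after training. Dunnett post-test.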

Mus musculus [3] = experiment: Reversal of scopolamine-induced memory deficit in Swiss albino mouse assessed as increase in step down latency time at 200 mg/kg, po administered for 8 days followed by scopolamine challenge by step down inhibitory avoidance test; format: functional, organism-based; procedure, shortened: as §1
Acetylcholinesterase [4] = biological target: Acetylcholinesterase (Homo sapiens, UniProt P22303); experiment: Inhibition of AChE (unknown origin)
Acetylcholinesterase [5] = biological target: Acetylcholinesterase (Electrophorus electricus, UniProt O42275); experiment: Inhibition of electric eel AChE using acetylthiocholine iodide as substrate preincubated for 15 mins followed by substrate addition and measured for 45 mins by Ellmans microplate assay
Cholinesterase = Cholinesterase (Equus caballus, UniProt P81908); experiment: Inhibition of equine serum BuChE using S-butyrylthiocholine chloride as substrate preincubated for 15 mins followed by substrate addition and measured for 45 mins by Ellmans microplate assay
Mus musculus [6] = experiment: Toxicity in Swiss albino mouse assessed as effect on behavior at 800 mg/kg, po administered for 14 consecutive days; format: organism-based; conditions: in vivo
Procedure, shortened: (§2)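 Acute oral toxicity per OECD-423 in Swiss albino mice (20–25 g), 3 male + 3 female per group, acclimatized 15 days; suspension in water with 1% w/v sodium carboxymethylcellulose, given p.o. at 900 then 800 mg/kg. Clinical signs, behaviour (awareness, mood, CNS excitation/depression, autonomic reflexes) and mortality observed at 15 min–72 h and up to 14 days.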

Mus musculus [7] = experiment: Toxicity in Swiss albino mouse assessed as mortality at 800 mg/kg, po administered for 14 consecutive days; format: organism-based; conditions: in vivo; procedure, shortened: as §2
Mus musculus [8] = experiment: Toxicity in Swiss albino mouse assessed as effect on awareness at 800 mg/kg, po administered for 14 consecutive days; format: organism-based; conditions: in vivo; procedure, shortened: as §2
Mus musculus [9] = experiment: Toxicity in Swiss albino mouse assessed as effect on mood at 800 mg/kg, po administered for 14 consecutive days; format: organism-based; conditions: in vivo; procedure, shortened: as §2
Mus musculus [10] = experiment: Toxicity in Swiss albino mouse assessed as CNS excitation at 800 mg/kg, po administered for 14 consecutive days; format: organism-based; conditions: in vivo; procedure, shortened: as §2
Mus musculus [11] = experiment: Toxicity in Swiss albino mouse assessed as CNS depression at 800 mg/kg, po administered for 14 consecutive days; format: organism-based; conditions: in vivo; procedure, shortened: as §2
Mus musculus [12] = experiment: Toxicity in Swiss albino mouse assessed as effect on autonomic reflexes at 800 mg/kg, po administered for 14 consecutive days; format: organism-based; conditions: in vivo; procedure, shortened: as §2
[13] = Toxicity in Swiss albino mouse assessed as mortality at 900 mg/kg, po administered for 14 consecutive days; format: organism-based; conditions: in vivo; procedure, shortened: as §2
Mus musculus [14] = experiment: Reversal of scopolamine-induced memory impairment in Swiss albino mouse assessed as decrease in transfer latency time at 50 to 100 mg/kg, po administered for 8 days followed by scopolamine challenge after 60 mins of last dose measured after 45 mins by elevated plus maze test; format: functional, organism-based
Procedure, shortened: (§3)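 Swiss albino mice (20–25 g, both sexes) were acclimatized 15 days and had five 5-min baseline trials on the elevated plus maze. Oral vehicle, test or piracetam (200 mg/kg) was given for 8 days. Scopolamine 0.4 mg/kg i.p. followed 1 h after the last dose. Training started 45 min later: each mouse was placed at the open-arm end facing away, and transfer latency was timed until all four legs entered a closed arm.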

Mus musculus [15] = experiment: Reversal of scopolamine-induced memory deficit in Swiss albino mouse assessed as increase in step down latency time at 50 to 100 mg/kg, po administered for 8 days followed by scopolamine challenge by step down inhibitory avoidance test; format: functional, organism-based
Procedure, shortened: (§4)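 Done after the EPM session in the same mouse groups: oral test dosing for 8 days, then scopolamine 0.4 mg/kg i.p. Training used Cook's pole apparatus, a wooden platform on a bronze-bar grid, with each mouse placed on the platform and allowed to step down. 24 h later the mouse was lowered onto the platform and step-down latency was timed. Dunnett post-test was applied.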

Mus musculus [16] = experiment: Reversal of scopolamine-induced memory impairment in Swiss albino mouse assessed as decrease in transfer latency time at 50 mg/kg, po administered for 8 days followed by scopolamine challenge after 60 mins of last dose measured after 45 mins by elevated plus maze test; format: functional, organism-based; procedure, shortened: as §3
Mus musculus [17] = experiment: Reversal of scopolamine-induced memory deficit in Swiss albino mouse assessed as increase in step down latency time at 50 mg/kg, po administered for 8 days followed by scopolamine challenge by step down inhibitory avoidance test; format: functional, organism-based; procedure, shortened: as §4

Sequence of Cholinesterase (Equus caballus) (P81908 whole entry): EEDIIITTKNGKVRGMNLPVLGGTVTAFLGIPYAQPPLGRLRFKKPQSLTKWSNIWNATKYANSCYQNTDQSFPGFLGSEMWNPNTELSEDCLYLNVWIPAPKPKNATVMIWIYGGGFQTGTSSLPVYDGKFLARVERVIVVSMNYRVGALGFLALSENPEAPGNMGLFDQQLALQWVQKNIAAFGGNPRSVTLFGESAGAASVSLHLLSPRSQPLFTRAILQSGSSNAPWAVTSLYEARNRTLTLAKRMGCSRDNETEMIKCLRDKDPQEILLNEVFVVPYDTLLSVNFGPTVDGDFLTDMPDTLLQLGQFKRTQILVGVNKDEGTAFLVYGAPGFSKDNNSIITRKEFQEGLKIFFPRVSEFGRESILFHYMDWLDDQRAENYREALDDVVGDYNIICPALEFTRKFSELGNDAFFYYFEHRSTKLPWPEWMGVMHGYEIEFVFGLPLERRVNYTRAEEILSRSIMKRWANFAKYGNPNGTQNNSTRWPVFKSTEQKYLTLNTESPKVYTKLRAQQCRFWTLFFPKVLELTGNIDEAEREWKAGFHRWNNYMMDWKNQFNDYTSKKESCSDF
Sequence of Acetylcholinesterase (Electrophorus electricus, UniProt O42275) (O42275 whole entry): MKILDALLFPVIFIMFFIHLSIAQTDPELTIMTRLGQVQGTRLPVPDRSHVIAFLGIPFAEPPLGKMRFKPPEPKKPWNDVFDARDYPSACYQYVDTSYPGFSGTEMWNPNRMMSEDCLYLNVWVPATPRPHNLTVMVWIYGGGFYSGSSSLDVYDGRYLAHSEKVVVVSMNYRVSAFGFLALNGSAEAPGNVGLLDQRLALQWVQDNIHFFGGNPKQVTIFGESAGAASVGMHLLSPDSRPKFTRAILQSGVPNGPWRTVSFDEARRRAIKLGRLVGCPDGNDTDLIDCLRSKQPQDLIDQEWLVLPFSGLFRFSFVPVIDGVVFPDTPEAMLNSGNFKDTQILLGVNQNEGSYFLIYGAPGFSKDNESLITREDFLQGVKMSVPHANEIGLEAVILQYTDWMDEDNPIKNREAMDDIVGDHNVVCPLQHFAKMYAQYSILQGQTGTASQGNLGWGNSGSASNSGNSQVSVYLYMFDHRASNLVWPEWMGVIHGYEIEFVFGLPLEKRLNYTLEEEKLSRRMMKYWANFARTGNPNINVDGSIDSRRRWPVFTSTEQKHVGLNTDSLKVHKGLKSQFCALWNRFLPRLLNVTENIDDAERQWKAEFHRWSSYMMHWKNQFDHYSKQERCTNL
Sequence of Cholinesterase (P81908 whole entry): as the sequence (P81908 whole entry) above
Sequence of Acetylcholinesterase (Homo sapiens, UniProt P22303) (P22303 whole entry): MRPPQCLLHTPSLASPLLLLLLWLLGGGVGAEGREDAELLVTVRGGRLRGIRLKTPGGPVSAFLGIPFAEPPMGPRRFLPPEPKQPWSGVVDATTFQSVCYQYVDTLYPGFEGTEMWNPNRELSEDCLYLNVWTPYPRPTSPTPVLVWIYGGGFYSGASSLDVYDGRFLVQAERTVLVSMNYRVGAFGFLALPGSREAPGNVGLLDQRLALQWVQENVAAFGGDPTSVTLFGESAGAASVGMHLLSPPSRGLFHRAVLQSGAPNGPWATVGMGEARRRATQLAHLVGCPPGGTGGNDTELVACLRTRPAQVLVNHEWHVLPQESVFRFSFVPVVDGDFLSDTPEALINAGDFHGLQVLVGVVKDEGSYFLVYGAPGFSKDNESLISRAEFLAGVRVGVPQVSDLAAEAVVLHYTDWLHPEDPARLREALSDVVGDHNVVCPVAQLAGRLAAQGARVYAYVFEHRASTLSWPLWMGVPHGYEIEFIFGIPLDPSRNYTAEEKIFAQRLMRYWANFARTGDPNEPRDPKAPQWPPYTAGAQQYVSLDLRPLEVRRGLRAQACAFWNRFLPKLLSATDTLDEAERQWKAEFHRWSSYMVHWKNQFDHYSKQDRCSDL

Row | Compound | inhibition [1] | IC50 (Brain) [µM] | also measured
1 | c1ccc(-c2nc[nH]c2-c2ccccc2)cc1 | 13% | 93.2 | 
2 | COc1cc(-c2nc(-c3ccccc3)c(-c3ccccc3)[nH]2)cc(OC)c1O | inactive | 264 | 
3 | COc1cccc(-c2nc(-c3ccccc3)c(-c3ccccc3)[nH]2)c1 | 19.2% | 86.5 | 
4 | c1ccc(-c2nc(-c3ccccc3)c(-c3ccccc3)[nH]2)cc1 | inactive | 106 | 
5 | NC(=O)CN1CCCC1=O |  |  | Activity (Mus musculus [2]): Active; Activity (Mus musculus [3]): Active
6 | COc1ccc(-c2nc(-c3ccccc3)c(-c3ccccc3)[nH]2)cc1OC | inactive | 94 | 
7 | Oc1ccc(-c2nc(-c3ccccc3)c(-c3ccccc3)[nH]2)cc1O | 79.5% | 59.4 | 
8 | CCCCOc1ccc(C(=O)CCN2CCCCC2)cc1 [DYCLONINE] |  |  | IC50 (Acetylcholinesterase [4]): 0.181 µM
9 | Oc1ccccc1-c1nc(-c2ccccc2)c(-c2ccccc2)[nH]1 | 13.7% | 101 | 
10 | Oc1ccc(-c2nc(-c3ccccc3)c(-c3ccccc3)[nH]2)cc1 | inactive | 62.4 | 
11 | CCc1nn(CCCN2CCN(c3cccc(Cl)c3)CC2)c(=O)n1CCOc1ccccc1 [NEFAZODONE] |  |  | IC50 (Acetylcholinesterase [4]): 1.04 µM
12 | COc1cc(-c2nc(-c3ccccc3)c(-c3ccccc3)[nH]2)cc(OC)c1OC | 81.3% | 61.3 | IC50 (Acetylcholinesterase [5]): Not Active; IC50 (Cholinesterase; read-out: IC50): 4.99 µM; Activity (Mus musculus [6]): Non-Toxic; Activity (Mus musculus [7]): Non-Toxic; Activity (Mus musculus [8]): Non-Toxic; Activity (Mus musculus [9]): Non-Toxic; Activity (Mus musculus [10]): Non-Toxic; Activity (Mus musculus [11]): Non-Toxic; Activity (Mus musculus [12]): Non-Toxic; mortality at 14 days [13]: 50%; Activity (Mus musculus [14]): Active; Activity (Mus musculus [15]): Active
13 | Oc1cccc(-c2nc(-c3ccccc3)c(-c3ccccc3)[nH]2)c1 | inactive | 61.8 | IC50 (Acetylcholinesterase [5]; read-out: IC50): 5.33 µM; IC50 (Cholinesterase): Not Active; Activity (Mus musculus [16]): Active; Activity (Mus musculus [17]): Active
14 | O=C1O[C@H]([C@@H](O)CO)C(O)=C1O [ASCORBIC ACID] |  | 38.8 | 
